Results pooled from the literature.
Compare with care: the assays were run in different laboratories.
Target: Calcium/calmodulin-dependent protein kinase type II subunit delta (CAMK2D, Homo sapiens, UniProt Q13557)

Nc1ncc(-c2nc(N3CCOCC3)nc(N3CCOCC3)n2)c(C(F)F)n1  remaining binding (binding, competition with immobilised ligand; 10 µM): 66%
O=c1[nH]c2ccccc2n1C1CCN(Cc2ccc(-c3[nH]c4cc5ncnc5cc4nc3-c3ccccc3)cc2)CC1  remaining signal (cell-free assay; 0.5 µM): 97.7%
Cn1cncc1[C@@](O)(COc1ccc(C#N)cc1-c1ccc(OC(F)(F)F)cc1)c1ccc(C#N)cc1  remaining binding (cell-free assay, competition with immobilised ligand; 1 µM): 95%
COc1ncccc1-c1cnn2ccc(N3CCN(C(=O)OC(C)C)CC3)nc12  remaining binding (binding, competition with immobilised ligand; 1 µM): 83%
Cn1cc(-c2cccc(N3CCc4c(sc5c4CC(C)(C)C5)C3=O)c2CO)cc(Nc2ccncn2)c1=O  inhibition (enzyme activity, inhibitor; 1 µM): 3%
Cc1nn(C)cc1-c1nc2c(N3CCN(Cc4ccc(Cl)cc4)CC3)c(Cl)cnc2[nH]1  remaining binding (binding, competition with immobilised ligand; 1 µM): 94%
CC(C)(C)c1cc(C=C(C#N)C#N)cc(Br)c1O  remaining activity (enzyme activity, inhibitor; 0.5 µM): 96%
Cn1cc(-c2cc(F)cc(N3CCn4c(cc5c4CCCC5)C3=O)c2CO)cc(Nc2ccc(N3CCN(C4COC4)CC3)cn2)c1=O  inhibition (enzyme activity, inhibitor; 0.1 µM): 11%
